Bioassay records (PubChem BioAssay)
Hits are enriched below; roughly 2.2% of the tested compounds scored in any of these assays.
E-selectin induc – induces E-selectin expression in human endothelial cells. AID 686992. HUVEC E-selectin immunofluorescence imaging; normalized: neutral wells 0, TNF-alpha wells 100. actives 0.37% (n = 260,000). activation, % at 7.58 µM. P16581;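 active = mean E-selectin-positive cell signal at least 10% of the positive control, reached in at least 60% of replicates, without over 20% cell loss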
Target sequence (P16581 whole entry, looked up): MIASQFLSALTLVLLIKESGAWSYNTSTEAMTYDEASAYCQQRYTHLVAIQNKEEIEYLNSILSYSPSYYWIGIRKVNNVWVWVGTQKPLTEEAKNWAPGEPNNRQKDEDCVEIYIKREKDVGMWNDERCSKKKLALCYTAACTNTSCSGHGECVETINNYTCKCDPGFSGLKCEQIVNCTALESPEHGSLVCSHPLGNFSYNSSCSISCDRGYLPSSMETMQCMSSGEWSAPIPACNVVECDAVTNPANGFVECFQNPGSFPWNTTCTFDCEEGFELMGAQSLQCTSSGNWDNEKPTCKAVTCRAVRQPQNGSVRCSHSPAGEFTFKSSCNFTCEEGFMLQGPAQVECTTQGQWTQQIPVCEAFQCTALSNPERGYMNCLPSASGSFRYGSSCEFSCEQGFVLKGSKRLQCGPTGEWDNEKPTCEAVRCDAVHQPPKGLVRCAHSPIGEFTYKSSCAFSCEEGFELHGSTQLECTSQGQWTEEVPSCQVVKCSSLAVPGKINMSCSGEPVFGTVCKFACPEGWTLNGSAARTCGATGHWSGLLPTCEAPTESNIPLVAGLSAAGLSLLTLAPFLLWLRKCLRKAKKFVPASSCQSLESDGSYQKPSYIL
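material = human umbilical vein endothelial cells (HUVEC), E-selectin induction | quantity = 3,000 cells/well | medium = EGM-2 growth medium on 0.1% gelatin-coated wells | technique = immunofluorescence imaging | read-out basis = % PE-positive cells | control set = TNF-alpha positive control, DMSO neutral control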
DENV2 CPE rescue – protects cells from dengue virus 2 cytopathic effect | DENV2-infected cells, cytopathic effect rescue, plate reader | CPE inhibition, % at 9.99 µM | actives 1.7% (n = 350,000); in the data active = CPE inhibition above about 20%, passing the limit was not always enough; tested in BHK-21 cells;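 also: 0% = median of neutral control wells and 100% = median of positive control wells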
C2C12 statin – suppression of simvastatin myotoxicity; C2C12 myotubes + simvastatin, ATP luminescence, 48 h; scaled: DMSO 0, geranylgeraniol control 100; rescue of ATP level, % at 7.49 µM; actives 0.78% (n = 330,000); AID 602340;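 active = mean ATP rescue above about 67%, or every replicate alone reaching that limit, limit read from the data, passing the limit was not always enough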;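 also: myotubes were challenged with 10 µM simvastatin during compound exposure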
Starred values were filed as active, the others as inactive; nt = no result given; ! = not active in a repeat.

SMILES	E-selectin induc	DENV2 CPE rescue	C2C12 statin
Fc1ccc(CNCCc2c[nH]c3ccccc23)cc1	nt	-3	-14
COC(=O)[C@@H]1[C@@H](CO)[C@@H]2Cn3c(ccc(-c4ccccc4OC)c3=O)[C@H]1N2Cc1ccccc1	0	nt	-19
COc1cc(C(=O)N2Cc3ccccc3-n3nncc3C2)cc(OC)c1OC	10	-4	-6
C=C(Cl)CSC(=S)N(CC)CC	nt	32*	-20
CN1CCN(c2ccc([N+](=O)[O-])cc2Cl)CC1	-2	nt	nt
OC[C@H]1[C@@H]2c3ccccc3NC[C@@H]2N1Cc1cccnc1	0	-2	-14
O=C(Cc1ccccn1)N1CCCCN2[C@@H](CO)[C@@H](c3ccc(-c4ccc(F)cc4)cc3)[C@@H]2C1	0	19	nt
CCCN(CCC)CCc1c[nH]c2ccccc12	nt	8	nt
CN1CCN(c2cn[nH]c(=O)c2Cl)CC1	46*	2	8
COc1ccc(OC(=O)N(C)C[C@@H]2OCc3ccccc3-c3c(n(C)c4ccccc34)C(=O)N([C@@H](C)CO)C[C@H]2C)cc1	0	8	nt
COC(=O)[C@H]1[C@H](CO)[C@H]2Cn3c(ccc(-c4ccccc4)c3=O)[C@@H]1N2CC1CCOCC1	1	-4	-2
CCCCN1C(=N)C(CC)(CC)C(=O)NC1=O	nt	24*	nt
Fc1ccccc1CNCCc1c[nH]c2ccccc12	0	32*	9
COc1ccc(CC2NCC(O)C2OC(C)=O)cc1 (stereo unspecified)	nt	4	114*
NCCc1ccccc1	nt	43*	0
O=C(NC[C@H]1CC[C@H]2[C@H](CN2Cc2cccnc2)O1)C1CC1	nt	0	nt
COc1ccc(CC(=O)N2CCN(C)CC2)cc1	nt	nt	-2
Cc1cc(C)n(-c2ccc(NN=C(C#N)C#N)cc2)n1	3	31*	-20
O=S(=O)(c1cc(Cl)cc(Cl)c1)N1Cc2cc(-c3ccccc3)ccc2-n2nncc2C1	nt	14	8
CCCN1[C@@H]2c3ccc(-c4ccc(OC)cc4)c(=O)n3C[C@H]1[C@H](CO)[C@H]2C(=O)OC	0	-4	-3
O=C1CC[C@@]2(O)[C@H]3Cc4ccc(O)c5c4[C@@]2(CCN3CC2CC2)C1O5 (stereo partly specified)	nt	28*!	nt
CC(=O)OC1(c2ccc(C)cc2)CN2CCC1c1ccccc12 (stereo unspecified)	nt	nt	11
Nc1ccc(CC2=NCCN2)cc1	0	38*	-8
CCCCN1C(=O)NC(=O)C2(Cc3ccccc3N3CCOCC32)C1=O (stereo unspecified)	nt	nt	-12
Cc1sc2ccccc2c1CC1=NCCN1	0	-1	2
SMILES	E-selectin induc	DENV2 CPE rescue	C2C12 statin
COc1ccc(C#Cc2ccc([C@H]3[C@H]4CN(C(=O)Cc5ccncc5)CCCCN4[C@H]3CO)cc2)cc1	-1	-2	nt
CN(C)c1ccc([P+](=O)c2ccc(N(C)C)cc2)cc1	nt	-2	nt
COc1ccc2c3c1OC1C(=O)CC[C@@]4(O)[C@@H](C2)N(CC2CC2)CC[C@]314 (stereo partly specified)	nt	11	-1
O=C(O)C[C@@H]1CC[C@H]2NC[C@@H](O)COC[C@@H]2O1	0	2	18
O=C(c1ccc(CNS(=O)(=O)c2ccc(Br)cc2)cc1)N1CCC2(CC1)OCCO2	nt	37*	0
O=S(=O)(c1cc(Cl)cc(Cl)c1)N1Cc2cc(N3CCOCC3)ccc2-n2nncc2C1	0	108*	-3
NCCc1ccc(S(N)(=O)=O)cc1	0	6	nt
N#CC(C#N)=NNc1ccc(-n2ccc(C(F)(F)F)n2)cc1	nt	-10	nt
CC(=O)OC1(Cc2ccccc2)CN2CCC1c1ccccc12 (stereo unspecified)	nt	nt	114*
O=C(O)[C@H]1[C@H](CO)[C@H]2Cn3c(ccc(-c4ccncc4)c3=O)[C@@H]1N2C(=O)C1CCCC1	0	4	nt
O=C(c1ccc(CNS(=O)(=O)c2ccccc2)cc1)N1CCC2(CC1)OCCO2	nt	nt	6
COc1ccc(NC(=S)N2Cc3ccccc3-n3nncc3C2)c(OC)c1	nt	25*	8
NCCc1c[nH]c2ccccc12	nt	63*	2
COc1cccc(C(=O)C2CCCN(Cc3cccc(C)n3)C2)c1 (stereo unspecified)	nt	-9	nt
CCN1[C@@H]2Cn3c(ccc(-c4ccc(OC)cc4)c3=O)[C@H]1[C@@H](C(=O)OC)[C@@H]2CO	0	-5	16
CN(C)c1cc[n+](CC(O)C[n+]2ccc(N(C)C)cc2)cc1	nt	25*	6
COc1ccc(C#Cc2ccc([C@@H]3[C@H]4CN(C(=O)Cc5ccncc5)CCCCN4[C@H]3CO)cc2)cc1	0	-2	nt
Cc1cccc(CN2CCCC(C(=O)c3ccc4c(c3)OCO4)C2)n1 (stereo unspecified)	33*	5	3
COC(=O)C[C@H]1CC[C@H]2NC[C@H](O)COC[C@@H]2O1	0	-3	-2
